From PubChem BioAssay
The source made the active and inactive calls.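 How the source made its calls, unless noted: active means GFP response above 150% of the DMSO level; inconclusive means fewer than 70 events counted for a yeast strain; inactive means the rest.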

How the values were obtained:
[1] = RPL19A-GFP modulators, yeast TOR pathway, confirmation, cell-based, S. cerevisiae, flow cytometry, cherry picks, mother/daughter gates (AID 2270;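 active means GFP response below 50% of the DMSO control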); settings: S. cerevisiae RPL19A-GFP strain, 3 h, at 10 µM, stronger effect = lower value, 100 = same GFP as DMSO wells
[2] = LAP4-GFP expression modulators in yeast, confirmation, cell-based, cherry picks, flow cytometry, mother/daughter gates (AID 2271;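 active means GFP response above 150% of the DMSO control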;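 further: ratio of sample to DMSO plate mean so 100% equals DMSO level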); settings: S. cerevisiae LAP4-GFP strain, 3 h, at 10 µM, stronger effect = higher value, 100 means same as DMSO control
Procedure, shortened: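 System – GFP-fusion yeast strain · Amount – 0.2 OD600 cells · Buffer or medium – SC growth medium · Dosing – single test-compound dose, 10 µM final · Schedule – 3 h treatment at 30 °C with rotation · Detection – GFP by flow cytometry · Read-out – per-gate (all, mother, daughter) GFP response vs DMSO · Benchmarks – positive rapamycin (400 ng/mL), negative DMSO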

[3] = modulators of MEP2-GFP levels in yeast, confirmation, S. cerevisiae, flow cytometry GFP, cherry picks (AID 2272;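 active means GFP response above 150% of the DMSO control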;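 further: ratio of well signal to plate DMSO mean so 100% equals DMSO level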); settings: S. cerevisiae MEP2-GFP strain, 3 h, at 10 µM, stronger effect = higher value
[4] = AGP1-GFP expression modulators, hit retest, confirmation, cell-based, flow cytometry, S. cerevisiae, cherry picks (AID 2273);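 further: median GFP channel fluorescence over the whole cell population gate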; settings: S. cerevisiae AGP1-GFP strain, 3 h, at 10 µM
[5] = modulators of CIT2-GFP expression in yeast, confirmation, S. cerevisiae, GFP fusion, cherry picks, mother/daughter gates (AID 2274); settings: S. cerevisiae CIT2-GFP strain, flow cytometry, 3 h, at 10 µM, stronger effect = higher value
[6] = measured here: daughter cell gate
[7] = measured here: mother cell gate
[8] = measured here: daughter cell gate response
[9] = measured here: mother cell gate response

Row | Structure (SMILES) | GFP response vs DMSO [1] | GFP response vs DMSO [1, 6] [%] | GFP response vs DMSO [1, 7] [%] | GFP response relative to DMSO [2] | GFP response relative to DMSO [2, 8] [%] | GFP response relative to DMSO [2, 9] [%] | GFP response vs DMSO [3] | GFP response, % of DMSO [4] | GFP response, % of DMSO [5] | GFP response, % of DMSO [5, 6] [%] | GFP response, % of DMSO [5, 7] [%]
1 | O=C(Nc1nc(-c2ccc(Cl)s2)cs1)c1cccs1 | 93.8% (inactive) | 91 | 93.7 | 113% (inactive) | 107 | 119 | 97.2% (inactive) | 98.8% (inactive) | 83.3% (inactive) | 85.2 | 82.6
2 | COc1ccccc1N1C(=O)c2cccc3c(C(=O)O)ccc(c23)C1=O | 98.8% (inactive) | 99.1 | 98.7 | 101% (inactive) | 101 | 98.3 | 105% (inactive) | 97.4% (inactive) | 99.7% (inactive) | 101 | 98.5
3 | O=C(Nc1nc(-c2ccccc2Cl)cs1)c1cccnc1 | 100% (inactive) | 94.7 | 99.2 | 97.4% (inactive) | 95.6 | 99.3 | 100% (inactive) | 89.1% (inactive) | 99.1% (inactive) | 94.8 | 97.7
4 | CC(=O)N(C1=C(Cl)C(=O)c2ccccc2C1=O)C1CCCCC1 | 22.6% (active) | 92.8 | 23.1 | 72.2% (inactive) | 113 | 73.7 | 97.8% (inactive) | 34.1% (inactive) | 69.1% (inactive) | 93.2 | 54.7
5 | Cc1n[nH]c(C)c1N1C(=O)c2cccc3c(Br)ccc(c23)C1=O | 101% (inactive) | 100 | 101 | 98.8% (inactive) | 99.3 | 98.5 | 104% (inactive) | 92.5% (inactive) | 96.4% (inactive) | 96.4 | 94.5
6 | CCC(=O)Oc1oc(-c2ccccc2)nc1C=Nc1ccccc1OC | 102% (inactive) | 102 | 102 | 105% (inactive) | 94.4 | 108 | 95.2% (inactive) | 95.5% (inactive) | 90.3% (inactive) | 86.9 | 92.6
7 | CCOC(=O)c1sc(NC(=O)CN2C(=O)c3cccc4cccc(c34)C2=O)nc1C | 96.6% (inactive) | 98.1 | 96.9 | 87.6% (inactive) | 86.4 | 87.6 | 100% (inactive) | 98.3% (inactive) | 98.3% (inactive) | 101 | 97.3
8 | CCS(=O)(=O)N1N=C(c2ccc(NS(C)(=O)=O)cc2)CC1c1ccccc1 (stereo not drawn) | 99.8% (inactive) | 98.4 | 99 | 101% (inactive) | 104 | 99.5 | 108% (inactive) | 106% (inactive) | 101% (inactive) | 103 | 103
9 | CCNC(=O)c1c(O)c2cccc3c2n(c1=O)CC3 | 103% (inactive) | 101 | 103 | 103% (inactive) | 101 | 105 | 94.7% (inactive) | 99% (inactive) | 98.8% (inactive) | 101 | 98.1
10 | Cc1ccccc1OCC(=O)NNC(=S)NC(=O)c1ccco1 | 122% (inactive) | 111 | 118 | 147% (inactive) | 135 | 137 | 129% (inactive) | 110% (inactive) | 125% (inactive) | 122 | 112
11 | COc1ccc(-c2[nH]ncc2-c2ccc(Cl)cc2)c(O)c1 | 101% (inactive) | 97.8 | 99.4 | 103% (inactive) | 100 | 105 | 102% (inactive) | 93.7% (inactive) | 104% (inactive) | 101 | 105
12 | CCOc1ccccc1NC(=O)c1nc(S(=O)(=O)Cc2ccccc2)ncc1Cl | 97.8% (inactive) | 99.8 | 97.1 | 94.1% (inactive) | 96 | 95.4 | 103% (inactive) | 106% (inactive) | 98.6% (inactive) | 101 | 97.1
13 | Cc1c(N2C(=O)/C(=C\c3ccccc3O)SC2=S)c(=O)n(-c2ccccc2)n1C | 101% (inactive) | 96 | 98.3 | 134% (inactive) | 130 | 137 | 102% (inactive) | 93.2% (inactive) | 105% (inactive) | 109 | 95.6
